Data published in ChEMBL document CHEMBL3526048, “In vitro metabolism of rivoglitazone, a novel peroxisome proliferator-activated receptor γ agonist, in rat, monkey, and human liver microsomes and freshly isolated hepatocytes” (Drug Metab Dispos, 2011).

How the values were obtained:
Cytochrome P450 3A4 [1] = molecular target: T1, Cytochrome P450 3A4 (Homo sapiens, UniProt P08684); assay: Activity of human CYP3A4 expressed in microsomes isolated from baculovirus infected insect cell assessed as enzyme-mediated 2-((4-((2,4-dioxothiazolidin-5-yl)methyl)phenoxy)methyl)-1-methyl-1H-benzo[d]imidazol-6-yl hydrogen sulfate formation at 20 uM after 2 hrs by radio-HPLC/LC-MS/MS analysis; assay type: ADME
T1 sequence (P08684 whole entry): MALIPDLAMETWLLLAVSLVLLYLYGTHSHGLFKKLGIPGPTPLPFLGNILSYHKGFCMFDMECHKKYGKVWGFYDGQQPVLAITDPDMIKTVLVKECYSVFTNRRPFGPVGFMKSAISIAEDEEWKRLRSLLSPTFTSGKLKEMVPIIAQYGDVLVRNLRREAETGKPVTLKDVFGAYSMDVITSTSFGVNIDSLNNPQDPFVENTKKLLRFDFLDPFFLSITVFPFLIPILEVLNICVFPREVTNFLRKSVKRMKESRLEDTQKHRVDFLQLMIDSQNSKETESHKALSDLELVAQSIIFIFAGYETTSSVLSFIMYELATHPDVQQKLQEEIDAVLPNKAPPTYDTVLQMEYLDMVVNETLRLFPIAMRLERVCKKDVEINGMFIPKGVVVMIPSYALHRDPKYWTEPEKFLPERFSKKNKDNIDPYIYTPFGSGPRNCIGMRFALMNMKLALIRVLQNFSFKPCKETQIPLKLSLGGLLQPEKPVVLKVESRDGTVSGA
Method in brief: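 Baculovirus-insect-cell microsomes expressing the human CYP (1 mg/ml protein) were incubated with [14C]rivoglitazone (20 μM) in 50 mM potassium phosphate (pH 7.4) or 100 mM Tris-HCl (pH 7.5) with an NADPH-generating system (2 mM NADP+, 20 mM glucose 6-phosphate, 2 units/ml G6PDH, 10 mM MgCl2) for 2 h at 37°C. Insect-cell control supersomes served as the control. Reactions were stopped with acetonitrile, and the concentrated supernatants were analysed by radio-HPLC, LC-MS and LC-MS/MS.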

Cytochrome P450 3A4 [2] = molecular target: T1, Cytochrome P450 3A4; assay: Activity of human CYP3A4 expressed in microsomes isolated from baculovirus infected insect cell assessed as enzyme-mediated (2S,3S,4S,5R,6R)-3,4,5-trihydroxy-6-(5-(4-((6-methoxy-1-methyl-1H-benzo[d]imidazol-2-yl)methoxy)benzyl)-2,4-dioxothiazolidin-3-yl)tetrahydro-2H-pyran-2-carboxylic acid formation at 20 uM after 2 hrs by radio-HPLC/LC-MS/MS analysis in presence of UDPGA and UDPGA/SAM; assay type: ADME

COc1ccc2nc(COc3ccc(C[14CH]4SC(=O)NC4=O)cc3)n(C)c2c1.Cl (racemic)
Drug metabolism (Cytochrome P450 3A4 [1]): metabolite_not_detected | Drug metabolism (Cytochrome P450 3A4 [2]): metabolite_not_detected
